High-throughput results as filed in PubChem.
Ecoli rRNA inh: inhibitors of bacterial rRNA selective over humanized ribosomes. AID 720706. 350,000 tested, 1.6% active. E. coli WT GFP vs humanized-ribosome RFP mutants, fluorescence, 24 h; active compounds read low; DMSO median 0, no signal -100. GFP signal change (wild-type ribosome), % (no concentration beside the values);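 active = significant combined selectivity score with lowered wild-type GFP, culture density cut under 30%, mutant RFP and density less affected; inactive = any of these conditions unmet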
LGR2 antag: Drosophila LGR2 receptor signaling inhibition | AID 720647 | HEK293 LGR2, CRE-luciferase, bursicon-stimulated, 4 h | inhibition, % at 9.99 µM | 380,000 tested, 0.35% active;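 active = drop in luminescence signal, shown as inhibition above about 50% in the replicate tests, limit read from the data, passing the limit was not always enough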;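 note: agonist challenge used bursicon conditioned medium at about half maximal strength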
EWS-Fli block: inhibitors of EWS/Fli oncoprotein transcriptional activity; A673 NR0B1-luciferase reporter, viability-normalised; inhibition, % at 12.6 µM; 350,000 tested, 0.67% active;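 active = mean inhibition of at least 50% after viability correction, with every replicate also passing that limit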;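 note: firefly luciferase signal divided by Alamar Blue viability fluorescence both relative to DMSO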
E-selectin induc: E-selectin induction on HUVECs; HUVEC E-selectin immunofluorescence imaging; normalized: neutral wells 0, TNF-alpha wells 100; AID 686992; activation, % at 7.58 µM; 260,000 tested, 0.37% active;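 active = mean E-selectin-positive cell signal at least 10% of the positive control, reached in at least 60% of replicates, without over 20% cell loss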
Target sequence (P16581 whole entry, looked up): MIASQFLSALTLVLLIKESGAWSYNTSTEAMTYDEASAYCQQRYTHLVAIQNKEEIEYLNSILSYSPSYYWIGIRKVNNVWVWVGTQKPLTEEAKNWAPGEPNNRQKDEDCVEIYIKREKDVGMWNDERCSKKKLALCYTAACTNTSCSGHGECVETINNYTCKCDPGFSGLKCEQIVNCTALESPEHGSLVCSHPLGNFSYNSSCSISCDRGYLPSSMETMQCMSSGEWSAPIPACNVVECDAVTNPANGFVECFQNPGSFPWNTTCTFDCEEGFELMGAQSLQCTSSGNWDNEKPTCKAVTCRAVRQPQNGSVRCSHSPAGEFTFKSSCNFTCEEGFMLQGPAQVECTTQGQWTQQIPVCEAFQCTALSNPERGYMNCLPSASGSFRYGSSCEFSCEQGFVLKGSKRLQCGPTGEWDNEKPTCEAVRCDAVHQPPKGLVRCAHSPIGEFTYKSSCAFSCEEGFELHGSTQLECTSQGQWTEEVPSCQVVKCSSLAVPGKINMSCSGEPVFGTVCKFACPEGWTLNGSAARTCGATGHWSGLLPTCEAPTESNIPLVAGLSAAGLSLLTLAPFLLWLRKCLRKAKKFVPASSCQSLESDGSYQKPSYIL
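Test system: HUVEC | Signal: Immunofluorescence imaging | Read-out: Percent E-selectin-positive cells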
Hits are given with their value; – = inactive; ? = inconclusive; · = no result shown. Hits are enriched below; roughly 2.4% of the tested compounds scored in any of these assays.

SMILES	Ecoli rRNA inh	LGR2 antag	EWS-Fli block	E-selectin induc
O=C(c1cccs1)c1sccc1Cc1ccccc1	-16	–	–	·
COc1ccccc1C(=O)Nc1ccc2ccccc2c1	-33	–	–	·
CNc1cc([N+](=O)[O-])ccc1OCc1ccccc1	–	–	–	–
COc1ccc(C2C(O)C(c3c[nH]c4ccccc34)=NN2C(=O)CCl)cc1 (stereo unspecified)	–	–	62.2	–
CO[C@H]1CN(C)C(=O)c2cc(NC(=O)Nc3ccc(Cl)cc3)ccc2OC[C@H](C)NC[C@@H]1C	–	–	–	–
COc1ccccc1CNc1ccc([N+](=O)[O-])cc1C	–	–	–	·
Cc1nnc(SCc2cc(=O)[nH]c(/N=C(\N)Nc3ccccc3)n2)s1	–	–	–	–
O=C(NC(=S)NNC(=O)c1cnccn1)c1ccc(F)cc1	–	–	–	–
O=C(COC(=O)/C=C/c1ccccc1)NC1CCS(=O)(=O)C1 (stereo unspecified)	–	–	–	–
COc1ccc2c3c([nH]c2c1)[C@@H](CO)N(C(=O)CN1CCOCC1)CC31CN(CC2CCCC2)C1	–	–	–	–
CC(C)(C)C1CCC(OCC(O)CN2CCN(c3ccccn3)CC2)CC1 (stereo unspecified)	-35	–	–	–
COc1ccc(NC(=O)Nc2ccc3c(c2)C(=O)N([C@@H](C)CO)C[C@@H](C)[C@@H](CN(C)S(=O)(=O)c2ccc(F)cc2)O3)cc1	–	–	–	37.4
C[C@@H]1CCCCO[C@@H](CN(C)Cc2ccc(C(F)(F)F)cc2)[C@@H](C)CN([C@H](C)CO)C(=O)c2cc(NS(=O)(=O)c3ccc(F)cc3)ccc2O1	–	–	–	–
Cc1ccc(C(=O)OCC(=O)c2cc(C)n(CC3CCCO3)c2C)cc1 (stereo unspecified)	–	–	–	–
O=C(Nc1ccccc1F)N1CC(=O)N2[C@H](C1)[C@@H](c1ccc(-c3ccc(F)cc3)cc1)[C@@H]2CO	–	·	·	·
CCOc1ccc(C(=O)Nc2cccc(-c3nc4ccccc4[nH]3)c2C)cc1[N+](=O)[O-]	–	–	83.4	·
COCCCNC(=S)N1CCN(c2nc3ccccc3s2)CC1	-30	–	–	–
COC(=O)c1cc(=O)n(Cc2ccc(OC)c(OC)c2)c(=Nc2ccc(F)cc2)s1	–	62	–	–
COC(=O)c1cc(S(=O)(=O)N(C)C2CCCCC2)oc1C	-27	–	–	–
C=C(C(=O)c1ccccc1)C(c1ccccc1)C(C)C(=O)c1ccccc1 (stereo unspecified)	·	–	·	–
COc1ccc(NC(=O)N(C)C[C@@H]2Oc3ccc(N(C)C)cc3CC(=O)N([C@H](C)CO)C[C@H]2C)cc1	–	–	·	–
CN(C)C(CNC(=O)c1cc(S(=O)(=O)N(C)c2ccccc2)ccc1Cl)c1cccs1 (stereo unspecified)	-34.8	–	–	–
COc1ccc(C(=O)/C=C/C(=O)N(CC(=O)NC2CCCCC2)Cc2ccccc2)c(O)c1	–	100.0	82.6	–
COc1ccc(NC(=O)Nc2ccc3c(c2)C(=O)N([C@@H](C)CO)C[C@H](C)[C@@H](CN(C)Cc2ccncc2)OCCCC[C@@H](C)O3)cc1	–	–	–	–
C[C@H](NC(=O)C[C@H]1C[C@H]2c3cc(NC(=O)CN(C)C)ccc3O[C@H]2[C@@H](CO)O1)c1ccccc1	–	–	–	–
SMILES	Ecoli rRNA inh	LGR2 antag	EWS-Fli block	E-selectin induc
CS(=O)(=O)N1CCN(c2ccccc2NC(=S)NC(=O)c2ccco2)CC1	-28	–	·	–
O=[N+]([O-])c1ccc(Sc2nnnn2-c2ccccc2)nc1	–	68	–	–
Cc1ccccc1S(=O)(=O)N1CCCCN2[C@H](C1)[C@H](c1ccc(-c3ccccc3)cc1)[C@@H]2CO	·	·	–	·
COC1=CC(=O)c2c(ccc3ncnc(N)c23)C1=O	·	96.5	–	·
COc1cccc(NC(=O)COC(=O)c2sccc2C)c1	-20.9	–	–	–
C[C@H](CO)N1C[C@H](C)[C@H](CN(C)C(=O)NC2CCCCC2)Oc2ccc(NS(=O)(=O)c3ccccc3)cc2C1=O	–	–	–	62.8
COC(=O)/C=C/c1ccc(-n2ccnc2)cc1	-30	–	–	·
CC1Cc2ccccc2N1S(=O)(=O)c1cccc(C(=O)N2CC(=O)Nc3ccccc32)c1 (stereo unspecified)	-37	–	–	–
C[C@H](CO)N1C[C@H](C)[C@@H](CN(C)Cc2ccc(Oc3ccccc3)cc2)Oc2ccc(NS(C)(=O)=O)cc2CC1=O	–	–	–	–
COc1ccc2c3c([nH]c2c1)[C@@H](CO)N(Cc1ccccc1)CC31CN(C)C1	–	–	–	–
O=C(Nc1ccc2c(c1)[C@@H]1C[C@@H](CC(=O)N3CCCCC3)O[C@@H](CO)[C@@H]1O2)C1CCOCC1	–	–	–	–
Cc1cc(C(=O)COC(=O)c2ccccc2Br)c(C)n1CC1CCCO1 (stereo unspecified)	–	92	–	–
Cc1ccccc1OCc1n(CC(=O)OC2CC(C)CCC2C(C)C)c2ccccc2[n+]1C (stereo unspecified)	–	75	?	·
CCn1c(=N)n(CC(O)COc2ccc(C)cc2)c2ccccc21 (stereo unspecified)	–	–	–	–
CCC1C/C(=C\c2cccnc2)C(=O)/C(=C/c2cccnc2)C1 (stereo unspecified)	–	·	54	–
Cc1ccc(NC(=O)c2oc3ccccc3c2NC(=O)C2CCCO2)cc1C (stereo unspecified)	–	–	–	–
COc1coc(C(O)CN)cc1=O (stereo unspecified)	–	–	–	·
C=CCc1c(C)nc2c(C)cccc2c1SC(=N)N	-22.5	–	–	–
CC(=O)c1ccc(NC(=S)NC(C)c2ccc(Cl)cc2Cl)cc1 (stereo unspecified)	-49	–	–	·
Cn1nc(C(F)(F)F)c(-c2ccc(F)cc2)c1NC(=O)Nc1ccc(F)cc1	-30.2	–	–	–
Cc1ccnc(SCc2cn3c(C)cccc3n2)n1	–	–	–	·
O=[N+]([O-])c1c(Nc2ccc(O)cc2)cc(Cl)c2nonc12	–	–	60.8	–
CC(C)c1ccc(/C=N/NC(=O)c2ccccn2)cc1	–	75	–	–
N#Cc1c(C#N)c(SSc2c(C#N)c(C#N)c(N)n2-c2ccccc2)n(-c2ccccc2)c1N	–	–	51	–
COc1cccc2c1C(=O)C=C(C)C2=O	–	–	–	·
SMILES	Ecoli rRNA inh	LGR2 antag	EWS-Fli block	E-selectin induc
COc1ccc(Cc2nnc(SCC(=O)NCc3ccco3)o2)cc1	·	·	·	–
CC(C)NC(=O)Nc1ccc2c(c1)C(=O)N([C@@H](C)CO)C[C@@H](C)[C@H](CN(C)Cc1ccc(C(F)(F)F)cc1)O2	–	–	–	38.3
CC(NC(=O)CN1CCN(c2cccc(Cl)c2)CC1)c1ccccc1 (stereo unspecified)	-28	–	–	·
CO[C@@H]1CN(C)C(=O)c2ccc(NS(C)(=O)=O)cc2OC[C@H](C)N(C(=O)C2CCOCC2)C[C@@H]1C	–	–	–	–
COc1ccc(NC(=O)Nc2ccc3c(c2)C(=O)N([C@@H](C)CO)C[C@@H](C)[C@H](CN(C)Cc2ccc(C(=O)O)cc2)O3)cc1	–	–	–	–
C[C@H]1CN(C)C(=O)c2cc(N)ccc2O[C@@H]1CN(C)C	–	·	·	·
